Test [1] addresses T1, Neuromedin-K receptor (Rattus norvegicus, UniProt P16177).
T1 sequence (P16177 whole entry): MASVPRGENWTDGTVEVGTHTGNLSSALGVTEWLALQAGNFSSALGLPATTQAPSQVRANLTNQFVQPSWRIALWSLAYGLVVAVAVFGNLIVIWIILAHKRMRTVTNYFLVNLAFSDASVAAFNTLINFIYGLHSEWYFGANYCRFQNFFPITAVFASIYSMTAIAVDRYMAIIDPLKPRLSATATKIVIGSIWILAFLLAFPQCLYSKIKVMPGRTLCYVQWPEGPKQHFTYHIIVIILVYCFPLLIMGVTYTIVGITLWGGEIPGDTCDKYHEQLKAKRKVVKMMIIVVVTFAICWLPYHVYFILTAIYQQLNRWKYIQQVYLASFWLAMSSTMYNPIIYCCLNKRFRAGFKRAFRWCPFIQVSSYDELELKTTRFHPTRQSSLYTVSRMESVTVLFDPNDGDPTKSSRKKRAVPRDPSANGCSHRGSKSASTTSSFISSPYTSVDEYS
Briefly: Effective concentration to activate Tachykinin receptor 3 in rat portal vein (RPV). The gist of the method: (§1)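 Portal vein from rat killed by decapitation, mounted in a bath at 37 °C under about 0.5 g tension and equilibrated for 1 h. Peptides were then added at 20 min intervals to avoid receptor desensitization, and contractile responses were recorded.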

A further test deals with Substance-P receptor (Cavia porcellus, UniProt P30547). As to the kind of experiment: Effective concentration to activate Tachykinin receptor 1 in guinea pig ileum(GPI). Type of test: tissue-based.
For test [2], the target named is T2, Substance-K receptor (Rattus norvegicus, UniProt P16610).
T2 sequence (P16610 whole entry): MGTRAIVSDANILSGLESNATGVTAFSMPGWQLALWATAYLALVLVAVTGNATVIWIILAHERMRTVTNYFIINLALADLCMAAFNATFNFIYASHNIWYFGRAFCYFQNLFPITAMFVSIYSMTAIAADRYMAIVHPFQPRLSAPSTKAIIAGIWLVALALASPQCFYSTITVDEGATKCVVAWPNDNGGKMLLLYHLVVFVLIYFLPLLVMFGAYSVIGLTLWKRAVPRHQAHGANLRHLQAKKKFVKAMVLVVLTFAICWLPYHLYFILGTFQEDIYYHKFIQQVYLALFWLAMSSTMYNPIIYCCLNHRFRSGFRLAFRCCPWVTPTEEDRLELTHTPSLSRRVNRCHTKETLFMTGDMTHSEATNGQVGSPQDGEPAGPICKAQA
As to the kind of experiment: Effective concentration to activate Tachykinin receptor 2 in rat vas deferens (RVD).

Test [3] has as its target T1, Neuromedin-K receptor. As to the kind of experiment: Effective concentration to activate Tachykinin receptor 3 in rat portal vein(RPV). The method in brief:
as §1

Test [4] has as its target T2, Substance-K receptor. Briefly: Effective concentration to activate Tachykinin receptor 2 in rat vas deferens(RVD).

Starred links: 1 amine or outer side, 2 acyl side, 3 side chain; linkers in the order of their positions; H or OH if unused. Positions of bridges follow the written chain, without caps; N, C: chain ends. Non-standard residues stand in square brackets, D forms with d. Residues, ends and D or L forms follow the SMILES beside them. *: point of attachment. N(6-aminohexyl)Gly = O=C(CN(CCCCCCN[*:3])[*:1])[*:2]; NGly(3-aminopropyl) = O=C(CN(CCCN[*:3])[*:1])[*:2]; N(2-Aminoethyl)Gly = O=C(CN(CCN[*:3])[*:1])[*:2]; Adipoyl = O=C(CCCCC(=O)[*:2])[*:1]; Glutaryl = O=C(CCCC(=O)[*:2])[*:1]; X2 = CC(=O)NCCCN(CC(=O)[*:2])[*:1]; Gly(N(CH2)3NH2) = NCCCNCC(=O)O; Suc = O=C(CCC(=O)[*:2])[*:1]; X1 = CNC(=O)CCCCC(=O)*

In general, EC50 refers to the concentration that produces a half-maximal response. A high value points to weaker potency.

Sequence of Substance-P receptor (P30547 whole entry): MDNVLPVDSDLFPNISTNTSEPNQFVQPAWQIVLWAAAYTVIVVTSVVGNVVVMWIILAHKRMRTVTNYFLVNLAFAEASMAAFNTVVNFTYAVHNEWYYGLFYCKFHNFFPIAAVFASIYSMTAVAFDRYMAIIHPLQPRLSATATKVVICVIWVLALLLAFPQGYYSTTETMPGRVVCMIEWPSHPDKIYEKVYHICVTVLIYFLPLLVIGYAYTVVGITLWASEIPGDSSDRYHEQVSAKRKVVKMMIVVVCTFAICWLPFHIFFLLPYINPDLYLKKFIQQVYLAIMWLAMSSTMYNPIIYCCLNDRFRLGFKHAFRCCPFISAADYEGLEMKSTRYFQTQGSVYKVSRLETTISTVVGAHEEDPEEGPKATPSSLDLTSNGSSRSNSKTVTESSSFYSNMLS

With `CSCC[C@H](NC(=O)[C@H](CC(C)C)NC(=O)CN1CCCCCCNC(=O)CCCC(=O)N[C@@H](CCCN=C(N)N)C(=O)N[C@@H](Cc2ccccc2)C(=O)N[C@@H](Cc2ccccc2)C1=O)C(N)=O` (RFF[N(6-aminohexyl)Gly]LM-NH2; linker N-4 via Glutaryl), the EC50 is 1000 nM on Neuromedin-K receptor [1], 60 nM on Substance-P receptor and more than 50 µM on Substance-K receptor [2].
On the same counts, the results for `CSCC[C@H](NC(=O)[C@H](CC(C)C)NC(=O)CN1CCNC(=O)CCC(=O)NCC(=O)N[C@@H](CCCN=C(N)N)C(=O)N[C@@H](Cc2ccccc2)C(=O)N[C@@H](Cc2ccccc2)C1=O)C(N)=O` (GRFF[N(2-Aminoethyl)Gly]LM-NH2; linker N-5 via Suc) are more than 10000 nM, more than 10000 nM and more than 50 µM.
In the case of Ac-RFFPLM-NH2, the EC50 on Neuromedin-K receptor [3] is more than 50000 nM; at Substance-P receptor it was 3 nM; at Substance-K receptor [2] it was more than 200 µM.
Consider `CSCC[C@H](NC(=O)[C@H](CC(C)C)NC(=O)CN1CCCNC(=O)CCCCC(=O)N[C@@H](CCCN=C(N)N)C(=O)N[C@@H](Cc2ccccc2)C(=O)N[C@@H](Cc2ccccc2)C1=O)C(N)=O` (RFF[NGly(3-aminopropyl)]LM-NH2; linker N-4 via Adipoyl), for which the EC50 was more than 10000 nM on Neuromedin-K receptor [1], 5 nM on Substance-P receptor and more than 200 µM on Substance-K receptor [2].
In the same order, the values of `CSCC[C@H](NC(=O)[C@H](CC(C)C)NC(=O)CN1CCNC(=O)CCC(=O)N[C@@H](CCCNC(=N)N)C(=O)N[C@@H](Cc2ccccc2)C(=O)N[C@@H](Cc2ccccc2)C1=O)C(N)=O` (RFF[N(2-Aminoethyl)Gly]LM-NH2; linker N-4 via Suc) are more than 10000 nM, 4000 nM and more than 50 µM.
`CSCC[C@H](NC(=O)[C@H](CC(C)C)NC(=O)CN1CCCNC(=O)CCC(=O)N[C@@H](CCCN=C(N)N)C(=O)N[C@@H](Cc2ccccc2)C(=O)N[C@@H](Cc2ccccc2)C1=O)C(N)=O` (RFF[NGly(3-aminopropyl)]LM-NH2; linker N-4 via Suc): the EC50 on Neuromedin-K receptor [1] was more than 10000 nM; on Substance-P receptor it was 180 nM; at Substance-K receptor [2], more than 50 µM.
In the same order, the values of `CSCC[C@H](NC(=O)[C@H](CC(C)C)NC(=O)CN1CCCNC(=O)CCCC(=O)N[C@@H](CCCN=C(N)N)C(=O)N[C@@H](Cc2ccccc2)C(=O)N[C@@H](Cc2ccccc2)C1=O)C(N)=O` (RFF[NGly(3-aminopropyl)]LM-NH2; linker N-4 via Glutaryl) are more than 10000 nM, 11 nM and more than 50 µM.
In the case of `CNC(=O)CCCCC(=O)N[C@@H](CCCNC(=N)N)C(=O)N[C@@H](Cc1ccccc1)C(=O)N[C@@H](Cc1ccccc1)C(=O)N(CCCNC(C)=O)CC(=O)N[C@@H](CC(C)C)C(=O)N[C@@H](CCSC)C(N)=O` (X1-RFF[X2]LM-NH2), the EC50 at Substance-K receptor [4] was more than 100 µM; at Neuromedin-K receptor [3], 2000 nM; at Substance-P receptor it was 400 nM.
`CSCC[C@H](NC(=O)[C@H](CC(C)C)NC(=O)CNC(=O)[C@H](Cc1ccccc1)N(C)C(=O)[C@H](Cc1ccccc1)NC(=O)[C@H](CC(=O)O)NC(=O)CCC(=O)O)C(N)=O` [SENKTIDE]: the EC50 on Substance-P receptor is 35000 nM; on Substance-K receptor [2], more than 200 µM.
Regarding `CSCC[C@H](NC(=O)[C@H](CC(C)C)NC(=O)CN1CCCCCCNC(=O)CCC(=O)N[C@@H](CCCN=C(N)N)C(=O)N[C@@H](Cc2ccccc2)C(=O)N[C@@H](Cc2ccccc2)C1=O)C(N)=O` (RFF[N(6-aminohexyl)Gly]LM-NH2; linker N-4 via Suc), the EC50 at Neuromedin-K receptor [1] is 1000 nM; at Substance-P receptor, 160 nM; on Substance-K receptor [2], more than 50 µM.
On the same counts, the results for `CSCC[C@H](NC(=O)[C@H](CC(C)C)NC(=O)CN(CCCN)C(=O)[C@H](Cc1ccccc1)NC(=O)[C@H](Cc1ccccc1)NC(=O)[C@H](CCCNC(=N)N)NC(C)=O)C(N)=O` (Ac-RFF[Gly(N(CH2)3NH2)]LM-NH2) are 2000 nM, 300 nM and more than 100 µM.

The values above are taken from ChEMBL document CHEMBL1129266, “Synthesis and biological activity of NK-1 selective, N-backbone cyclic analogs of the C-terminal hexapeptide of substance P” (J Med Chem, 1996).
